EBV gp42 block = blocks Epstein-Barr virus glycoprotein 42 binding; 220,000 compounds, 0.42% hits; Q1HVG2; Fluorescence polarization binding assay, mP read-out; inhibition, % (tested at 21.74 µM); in the data active means inhibition above about 50%
Target sequence (Q1HVG2 whole entry, looked up): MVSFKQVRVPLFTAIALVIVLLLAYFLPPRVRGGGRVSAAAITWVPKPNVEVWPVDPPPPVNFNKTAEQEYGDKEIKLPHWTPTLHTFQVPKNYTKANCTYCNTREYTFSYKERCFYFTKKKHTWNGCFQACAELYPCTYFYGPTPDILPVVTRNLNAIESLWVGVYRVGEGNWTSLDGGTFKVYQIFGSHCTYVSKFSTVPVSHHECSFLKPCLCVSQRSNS
CHOP inh = CHOP inhibition in unfolded protein response. inhibition, % at 10 µM. 220,000 compounds, 3.8% hits. CHO-K1 CHOP-promoter luciferase, tunicamycin-induced, 15-18 h;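 active means compounds that reduced the stress-induced luciferase reporter signal by more than about 70% of percent inhibition, limit read from the data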;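 further: 0% = tunicamycin plus vehicle and 100% = wells without tunicamycin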
WT yeast gro inh = growth inhibition of WT yeast, mitochondrial fusion screen; mitochondrial fusion phenotypic screen, WT strain; inhibition, % at 10 µM; 190,000 compounds, 2.1% hits; AID 1362; in the data active means inhibition above about 58%; tested in S. cerevisiae
TbMetRS inhib = Trypanosoma brucei MetRS inhibition | purified T. brucei MetRS, ATP depletion, Kinase-Glo luminescence | 360,000 compounds, 0.4% hits | inhibition, % at 11.9 µM | AID 624268;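 active means inhibition above a per-plate cutoff of the control wells' mean inhibition plus 3 SD, cut at about 5.5% in these data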;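 further: 0% = DMSO wells median and 100% = median of wells with control inhibitor compound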
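Test system: purified T. brucei MetRS enzyme. Also added: ATP, methionine and E. coli bulk tRNA substrates. Compound: 11.9 µM single point. Schedule: 15 min enzyme-compound preincubation, 2 h reaction, 10 min detection, 25 °C. Signal: luciferase luminescence of residual ATP, Kinase-Glo. Evaluation: percent inhibition versus plate control medians. Controls: DMSO wells, low control.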
MPTP block = permeability transition pore inhibition; isolated mouse mitochondria, Ca2+ swelling absorbance, 30 min; inhibition, % at 10 µM; 360,000 compounds, 1.4% hits; AID 602449;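 active means inhibition of 50% or more, scaled per plate between neutral and stimulator controls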;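 further: 0% = DMSO wells given calcium and 100% = 1 mM EGTA wells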
GRIN3A LBD mod = modulates the human NR3A ligand-binding domain; NR3A LBD differential scanning fluorimetry, Tm shift; 0% = protein alone, 100% = glycine-bound protein; Tm shift relative to glycine control, % at 25 µM; 340,000 compounds, 2.5% hits; AID 1259313;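 active means melting temperature shift of at least 10% of the positive control shift, at one fixed dose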
* marks the source's active call; other numbers are inactive results; x = no result shown. A selection: hits, their analogues and other compounds. The true share with any hit is near 6.4%.

SMILES	EBV gp42 block	CHOP inh	WT yeast gro inh	TbMetRS inhib	MPTP block	GRIN3A LBD mod
O=C(NCc1ccccc1)c1cccc(COc2cc(Cl)ccc2Cl)c1	-6	5	-13	-1	27	-5
O=c1c(O)c(-c2ccccc2)oc2ccccc12	x	x	x	-1	7	0
Cc1ccc2oc(=O)n(CCOc3ccccc3Cl)c2c1	2	93*	-5	-1	0	-1
Cc1ccc(C(=O)CN(C(=O)c2ccc(Cl)c(Cl)c2)N2C(=O)C3CCCCC3C2=O)cc1 (stereo not drawn)	3	17	-1	0	-1	-8
CSc1nc2cc3c(cc2n1C(=O)c1ccc(C)cc1)OCCO3	7	90*	6	0	-2	-1
CCn1c(CNc2cccc(Cl)c2)nnc1SCC(=O)OC1CCCCC1	-10	72*	25	-1	0	2
O=C(COc1ccc2c(c1)CCC2)N1CCN(c2cccc(C(F)(F)F)c2)CC1	-21	86*	13	0	7	-10
O=C(COc1ccc2ccccc2c1)Nc1nnc(-c2ccco2)s1	-8	72*	x	x	x	5
CS(=O)(=O)c1ccc2sc(NC(=O)c3cc4ccccc4o3)nc2c1	-28	-28	x	0	2	11*
OC[C@@H]1[C@@H](c2ccc(Cl)cc2)C(c2cccc(Cl)c2)=NN1c1ccccc1	x	x	x	0	5	31*
NC(=O)c1ccc(C(F)(F)F)n(Cc2cccc(Cl)c2)c1=O	-16	72*	-19	-1	-1	-16
O=C(CCCN1C(=O)C2CC=CCC2C1=O)Nc1cccc(F)c1 (stereo not drawn)	x	x	x	0	0	11*
CC(=O)Nc1c(C(=O)c2ccc(F)cc2)oc2ccccc12	4	14	5	0	1	-1
CCC(=O)Nc1nc2c(OC)ccc(OC)c2s1	-6	10	3	0	0	-1
CCc1cccc(CC)c1C(OC(C)=O)c1cccnc1 (stereo not drawn)	x	x	x	-1	0	-2
COc1ccc(-c2nnc(NC(=O)c3ccccc3C)o2)cc1	-23	-24	64*	0	-1	-2
CC(C)(C)C1CCSC2=NCCC[C@]2(c2ccccc2)C1 (stereo partly drawn)	x	x	x	0	1	x
O=C(CCCOC(=O)c1ccc(O)cc1O)c1ccc(Br)cc1	x	x	x	-1	6	10*
COc1ccc(NC(=O)CSCC(=O)Nc2ccccc2C(=O)N2CCCCC2)cc1	x	x	x	0	0	1
COc1cc(/C=N/NC(=O)c2ccncc2)ccc1OCC(=O)Nc1ccccc1	x	x	x	-1	1	-10
O=C(NCC1(c2ccccc2)CCCC1)C1(c2ccccc2)CCCC1	-13	-3	83*	0	2	2
CC12C(=O)N(c3cccc4cccnc34)C(=O)C1C1C=CC2C1 (stereo not drawn)	-3	-13	0	0	0	0
CCSc1nnc(NC(=O)C(C)(C(F)(F)F)C(F)(F)F)s1	4	-12	0	0	26	-7
Nc1cc2c(cc1Cl)-c1ccccc1C2=NO	x	x	x	0	2	34*
COC(=O)c1ccc(C2/C(=C(/O)c3ccc(OC)cc3)C(=O)C(=O)N2Cc2ccco2)cc1 (stereo not drawn)	x	x	x	0	4	1
SMILES	EBV gp42 block	CHOP inh	WT yeast gro inh	TbMetRS inhib	MPTP block	GRIN3A LBD mod
COc1ccc(C2C=C(c3ccc(Cl)cc3)Nc3nc(NC(C)=O)nn32)cc1 (stereo not drawn)	106*	-7	1	x	x	x
O=C(Nc1ccc(S(=O)(=O)Nc2cnc3ccccc3n2)cc1)c1ccc(Cl)cc1Cl	x	x	x	3	17	5
Clc1cccc(NCc2nnc(SCc3ccccc3)o2)c1	4	71*	5	0	1	-16
CC(C)(C)OC(=O)NCCc1nnc(SCc2ccccc2Cl)o1	-20	61	x	-2	-1	2
O=C(Nc1ccc2c(c1)OCCO2)C(c1ccccc1F)n1c(=O)c(-c2cc3ccccc3[nH]2)nc2ccccc21 (stereo not drawn)	x	x	x	0	5	x
CC(=O)Nc1cccc(-c2csc(Nc3cc(C)ccn3)n2)c1	-11	25	53	0	2	10*
COc1ccc(C2CC(c3ccccc3)=NN2C(=O)COC(=O)C2(C)CC2(Cl)Cl)cc1 (stereo not drawn)	-11	13	72*	-1	-1	1
COc1ccc(NC(=O)CC2C(=O)N(C)C(=S)N2Cc2cccs2)cc1 (stereo not drawn)	-21	-3	8	0	1	-4
Cc1cc2nc(CCN(C(=S)NCC3CCCO3)C3CCCC3)[nH]c2cc1C (stereo not drawn)	4	0	15	-1	-1	-1
CCCC(=NCC(=O)O)C1=C(O)C(C(=O)OC)C(C)(C)CC1=O (stereo not drawn)	-13	15	8	0	-4	25*
COc1cc(OC)cc(C(=O)N[C@H](C(=O)OCC(N)=O)C(C)C)c1	11	21	-3	-1	-1	11*
COc1cc(/C=N/NC(=O)c2nnn(-c3nonc3N)c2C(C)C)ccc1OCc1ccccc1	x	x	x	-1	0	35*
c1ccc(-c2nnsc2-c2ccccc2)cc1	x	x	x	0	0	1
COc1cccc(CN(C(=O)Cc2c[nH]c3ccccc23)C(C(=O)NC2CCCCC2)c2ccc(C)o2)c1 (stereo not drawn)	-1	9	16	-1	2	23*
COc1ccc(CCNC(=O)C(=O)NCC2OCCN2S(=O)(=O)c2ccc(C)cc2)cc1OC (stereo not drawn)	x	x	x	0	3	-3
CC(C)(C)c1ccc(Oc2ccc(N)cn2)cc1	-20	88*	x	0	4	0
CCOC(=O)C1=C(COc2ccc(C)cc2)NC(=O)NC1c1cc(C)ccc1C (stereo not drawn)	-7	90*	-7	0	2	1
c1ccc2c(c1)nc(CN1CCOCC1)n1c3ccccc3nc21	-12	5	81*	0	-8	0
COC(=O)/C=C1/S/C(=N/NC(=O)c2ccc(Cl)cc2Cl)NC1=O	-11	-11	x	0	0	6
COc1cccc2c1C(=O)O/C2=C/c1ccc2c(c1)OCO2	16	85*	7	-2	1	x
Cc1cc(C)cc(NC(=O)c2ccc(Cn3nc(C)c(Cl)c3C)o2)c1	-5	39	74*	0	1	-11
CN(CC1COCCO1)C(=O)c1cc(COc2c(F)cccc2F)on1 (stereo not drawn)	x	x	x	-1	1	3
O=C(NCc1cccnc1)c1cc(C(=O)C2CC2)c[nH]1	-9	9	6	-1	-1	1
Cc1ccc(N(CC(=O)NC(C)(C)C)C(=O)CCC(=O)Nc2nccs2)cc1C	x	x	x	-1	1	-1
CC(=O)Nc1cccc(-c2csc(Nc3ccccn3)n2)c1	-4	-7	10	0	0	8
O=C(N/N=C\c1cccc(Cl)c1)c1ccc(Cn2cc(Br)c([N+](=O)[O-])n2)o1	-15	-30	-17	-1	-5	12*

From PubChem BioAssay
